Sampled rows, rich in hits. Any-hit rate of the full collection: about 2.1%.
CAL PDZ FP-1 = untagged CAL PDZ binding inhibitors, primary screen, biochemical, fluorescence polarization, HTS | Golgi-associated PDZ and coiled-coil motif-containing protein (Homo sapiens), Q9HD26 | purified CAL PDZ, TMR-peptide fluorescence polarization, 1 h | inhibition, % at 24.9 µM | 0.92% of 300,000 active;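 active = mean inhibition of at least 30% with at least half of replicates also reaching 30%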;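 also: 0% = DMSO neutral control and 100% = excess unlabeled competitor peptide PRC23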
miR122 inh = miR-122 Renilla sensor signal increase in Huh7, primary screen, miR-122 inhibitor project, cell-based, single point, plate reader. AID 602342, 2012. 0.3% of 340,000 active. activation (reporter increase), % at 12.5 µM. Huh7 miR-122 Renilla luciferase sensor, 48 h; neutral wells = 0, positive control = 100;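 active = mean replicate activation score at least 90 and every replicate individually at or above 90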;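 also: higher luciferase means less miR-122 activity so hits act as miR-122 inhibitors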
SR-BI DiI-HDL act = activators of SR-BI mediated DiI-HDL uptake, primary screen, ldlA[mSR-BI] CHO cells, DiI fluorescence | activation, % at 12.5 µM | 3 h; 100 = double the neutral-control signal | 0.096% of 320,000 active | AID 504775, 2011;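 active = mean replicate activation of at least 60% and every replicate at or above 60%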;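 also: 0% = median plate neutral-control signal and 100% = twice that signal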
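System: LDL receptor-deficient CHO ldlA cells overexpressing murine SR-BI | Timing: 3 h uptake period with compound, 37 °C | Medium: HEPES-buffered (25 mM, pH 7.4) F12 plus 0.5% BSA | Dosing: Single-point compound dose | Signal: Bottom-read fluorescence, 550/595 nm | Read-out: Retained DiI signal reflecting DiI-HDL uptake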
CAL PDZ FP-2 = CAL PDZ peptide-binding inhibitors, primary screen, biochemical, fluorescence polarization, Cer-tagged CAL PDZ, HTS. purified CAL PDZ, TMR-peptide fluorescence polarization, 1 h. AID 504414, 2011. 0.02% of 330,000 active. Golgi-associated PDZ and coiled-coil motif-containing protein (Homo sapiens), Q9HD26. inhibition, % at 20 µM;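 active = highest replicate inhibition of at least 40%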;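 also: plate controls were DMSO neutral control wells for no effect and unlabeled competitor peptide control wells for full effect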
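Test system: tagged CAL PDZ domain / Buffer or medium: sodium phosphate/NaCl buffer pH 7.4 with TCEP, IgG, Thesit / Reagent: TMR-labelled reporter peptide T*-PRC34 bound in PDZ groove / Compound dosing: single point, 20 µM / Schedule: 1 h incubation at room temperature before polarization reading / Technique: fluorescence polarization (mP) / Benchmarks: unlabelled peptide, DMSO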
ARNT TACC3 PPI = disruptors of ARNT/TACC3 protein interaction, primary screen, biochemical, AlphaScreen, single concentration | 0.66% of 390,000 active | Transforming acidic coiled-coil-containing protein 3 (Homo sapiens), Q9Y6A5 | AlphaScreen His-ARNT PAS-B/GST-TACC3 binding, luminescence; TACC3 fragment carries E629A point mutation | inhibition, % at 9.99 µM;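 active = mean inhibition of replicates at least 50% and at least half of replicates each reaching 50%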;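 also: 0% = complete ARNT plus TACC3 wells and 100% = ARNT alone without TACC3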
SR-BI DiI inh = inhibitors of SR-BI mediated HDL lipid uptake, primary screen, ldlA[mSR-BI] cells, fluorescence, single point; inhibition, % at 12.5 µM; AID 488896, 2010; Scavenger receptor class B member 1 (Mus musculus), Q61009; ldlA[mSR-BI] CHO cells, DiI-HDL uptake fluorescence, 3 h; 0.96% of 320,000 active;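 active = mean replicate inhibition of at least 70% and a set share of replicates each scoring 70 or more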;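 also: 0% = median of neutral control wells and 100% = median of positive control wells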
Target sequence (Q61009 whole entry, looked up): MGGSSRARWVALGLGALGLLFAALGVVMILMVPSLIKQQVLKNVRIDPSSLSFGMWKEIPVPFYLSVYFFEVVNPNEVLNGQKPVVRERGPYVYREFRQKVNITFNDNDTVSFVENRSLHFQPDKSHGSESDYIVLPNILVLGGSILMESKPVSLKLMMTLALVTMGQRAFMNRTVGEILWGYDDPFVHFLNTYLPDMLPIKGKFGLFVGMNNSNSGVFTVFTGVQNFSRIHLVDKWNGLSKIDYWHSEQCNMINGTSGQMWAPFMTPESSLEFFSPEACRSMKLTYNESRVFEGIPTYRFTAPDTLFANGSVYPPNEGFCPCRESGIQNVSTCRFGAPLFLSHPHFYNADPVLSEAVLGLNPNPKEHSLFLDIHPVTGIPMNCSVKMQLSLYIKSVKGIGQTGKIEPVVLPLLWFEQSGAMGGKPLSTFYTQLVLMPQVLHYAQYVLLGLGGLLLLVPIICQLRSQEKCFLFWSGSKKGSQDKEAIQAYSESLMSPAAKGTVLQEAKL
The depositor's hits bear a star; / = no result shown; [ ] = dose if it differs, or a comment.

SMILES	CAL PDZ FP-1	miR122 inh	SR-BI DiI-HDL act	CAL PDZ FP-2	ARNT TACC3 PPI	SR-BI DiI inh
O=C(NC1CCCCC1)c1ccc(CS(=O)(=O)c2ccc(Cl)cc2)o1	4	2	2	-1	-4	-2
CCOC(=O)c1ccc(N/C=C\C(=O)c2cccc(OC)c2)cc1	-1	4	-18	-2	1	18
O=S(=O)(N[C@H]1CC[C@@H](CCn2cc(-c3cccnc3)nn2)O[C@@H]1CO)c1ccc(F)cc1	/	/	/	/	1	/
Oc1ccc(/C=N/Nc2nc(-c3ccc(Cl)cc3)cc(C(F)(F)F)n2)cc1	-3	-30	-80	0	15	80*
CCOC(=O)CC(=O)CSc1nc(C)cc(C)c1C#N	39*	-2	21	-2	-1	-21
CCN1C(=O)CS/C1=N\S(=O)(=O)c1ccc(Cl)cc1	-2	-7	31	64*	24	-31
Cc1cc(C)n(-c2ccc(C(=O)Nc3cc(C(F)(F)F)ccc3N3CCOCC3)cc2)n1	-5	2	-60	1	-3	60
COc1ccc(NC(=O)CCn2c(=O)c3cccn3c3ccccc32)cc1	-4	/	-52	-4	1	52
Cc1ccc(S(=O)(=O)N2CCN(C(=O)N3CCCC3)CC2)cc1	1	-4	/	-3	16	/
O=C(Nc1cc(F)ccc1F)N[C@@H]1CC[C@H](CCn2cc(C3CCCCC3)nn2)O[C@@H]1CO	/	/	/	/	-4	/
COCc1cc(=O)[nH]c(Nc2nc3ccc(C)cc3o2)n1	-7	-3	-18	-2	56*	18
Cc1ccc(S(=O)(=O)NCCCn2ccnc2)cc1	0	/	32	1	3	-32
CCCNC(=O)Nc1ccc2c(c1)C(=O)N(C)C[C@@H](OC)[C@H](C)CN(Cc1ccccc1)[C@@H](C)CO2	/	9[16.7 µM]	/	/	/	/
Cc1cc(C)c(NC(=O)CSc2nc3ccc(N4C(=O)c5ccccc5C4=O)cc3s2)c(C)c1	-2	-7	-74	-2	-9	74*
COc1cc(/C=N/Nc2nc(Nc3ccccc3)nc(N3CCOCC3)n2)ccc1OC(=O)c1ccco1	-6	/	-73	-3	-3	73*
OC[C@@H]1[C@H](c2ccc(C#Cc3ccccc3)cc2)[C@H]2CN(Cc3cncnc3)CCCCN12	/	-13[16.7 µM]	/	/	24	/
CC(C)(C)CN1CCNC(=O)C1CC(=O)NCCN1CCCc2ccccc21 (stereo not drawn)	55*	/	-3	0	-5	3
CC=Cc1ccc2n(c1=O)C[C@@H]1[C@@H](CO)[C@H](C(=O)N3CCOCC3)[C@H]2N1CC1CC1 (mixture of isomers)	/	4[16.7 µM]	/	/	-5	/
COC(=O)C(C)Sc1ncnc2c1c(-c1ccccc1)cn2-c1ccc(OC)cc1 (stereo not drawn)	-3	-2	-55	0	49*	55
C[C@H](CO)N1C[C@H](C)[C@H](CN(C)S(=O)(=O)c2ccc(C#N)cc2)Oc2ncc(C#CCN(C)C)cc2C1=O	/	-12[16.7 µM]	/	/	-2	/
Cc1noc(C)c1NC(=O)N(C)C[C@@H]1OCCCC[C@@H](C)Oc2ccc(NC(=O)C3CCCCC3)cc2C(=O)N([C@@H](C)CO)C[C@@H]1C	/	0[16.7 µM]	/	/	9	/
O=C(C[C@@H]1C[C@H]2c3cc(NC(=O)NC4CCCC4)ccc3O[C@H]2[C@@H](CO)O1)NC1CCCC1	/	4[16.7 µM]	/	/	-2	/
COc1ccc(NC(=O)c2cc3ccccc3oc2=O)cc1	/	0	/	/	/	/
CC(=O)N(CC(C)C)C[C@H]1[C@@H](c2ccc(C3=CCCC3)cc2)[C@@H](CO)N1C(C)=O	/	-17[16.7 µM]	/	/	-3	/
CC(C)(C)n1ncc2c(=O)n(Cc3ccc(Cl)c(Cl)c3)cnc21	82*	/	27	4	9	-27
SMILES	CAL PDZ FP-1	miR122 inh	SR-BI DiI-HDL act	CAL PDZ FP-2	ARNT TACC3 PPI	SR-BI DiI inh
O=C(c1ccc2nccnc2c1)N1CCCC(Nc2ccc(F)c(F)c2)C1 (stereo not drawn)	51*	7	8	-1	-3	-8
O=C(C[C@H]1CC[C@H]2[C@@H](COC[C@H](O)CN2C(=O)Nc2ccc(C(F)(F)F)cc2)O1)NC1Cc2ccccc2C1	/	-11[16.7 µM]	/	/	-18	/
CC(C)(C)CC(C)(C)NC(=S)Nc1ccc2nc(-c3ccccn3)c(-c3ccccn3)nc2c1	-5	-19	-15	-1	5	15
Cc1nc(N2CCCCC2)c2c(C)c(C(=O)Nc3cccc(C(F)(F)F)c3)sc2n1	-3	-2	-78	-3	-21	78*
COc1ccc(Br)cc1/C=N/NC(=O)c1ccc(OC)c(OC)c1	-6	/	-92	-3	12	92*
O=C(CSCC(=O)Nc1ccccc1)N/N=C/c1c(O)ccc2ccccc12	-2	-1	-19	-2	23	19
Cc1nnc(SC(C(=O)Nc2ccc(Cl)c([N+](=O)[O-])c2)c2ccccc2)[nH]c1=O (stereo not drawn)	62*	/	-5	20	2	5
CC(C)NC(=O)N(C)C[C@@H]1Oc2c(NS(=O)(=O)c3cn(C)cn3)cccc2C(=O)N([C@H](C)CO)C[C@@H]1C	/	0[16.7 µM]	/	/	-1	/
CCc1ccc(N(CC(=O)NC(C)(C)C)C(=O)CNC(=O)c2cccs2)cc1	-4	/	/	-4	-1	/
CC(C)CN(C(=O)COC(=O)c1c2c(nc3ccccc13)CCC2)c1c(N)n(Cc2ccccc2)c(=O)[nH]c1=O	-4	1	-72	-2	0	72*
COc1ccc(NS(=O)(=O)c2cc(C)ccc2C)cc1	/	539*	25	-1	-1	-25
O=C(Nc1ccc(Cl)cc1)[C@@H]1[C@@H]2C(=O)N(c3ccc4ccccc4c3)C(=O)[C@@H]2[C@H]2C=CC=NN21	/	/	-76	-2	-8	76*
CCOC(=O)c1cc(-c2cccs2)nc2c1c(C)nn2-c1ccccn1	-10	1	-30	-2	2	30
CCC(=O)N1CN(S(=O)(=O)c2ccc(C)cc2)CC1C (stereo not drawn)	42*	1	0	0	-3	0
CCCNC(=O)Nc1ccc2c(c1)C(=O)N(C)[C@@H]1CC[C@@H](CC(=O)O)O[C@@H]1CO2	/	0[16.7 µM]	/	/	-19	/
C=CCn1c(Cc2nc3ccccc3[nH]2)n[nH]c1=S	/	-8	30	0	49*	-30
COc1cc(OC)c(C(=O)Nc2cc(Cl)ccc2-n2cncn2)cc1OC	-5	/	-81	-2	-5	81*

Source: PubChem BioAssay (Broad Institute)
